Data set [1] is described as follows: melting temperature; fluorescence melt of hairpins on a sequencing array, two-state fit, raised by 9.35 °C to match UV melts. The conditions noted are these: sodium 0.088 M. The gist of the method:
(§1)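 Folding enthalpy and melting temperature were estimated with bootstrapped two-state fits and combined across four replicates by inverse-variance weighting, with fitted temperatures raised by 9.35 °C to match UV melts. The data were Cy3 fluorescence of library hairpins, with annealed Cy3 and quencher oligos, on a sequenced MiSeq flow cell in 50 mM Na-HEPES pH 8.0, 25 mM NaCl, imaged in 2.5 °C steps up to 60 °C and normalised to pre-quench Cy3 and control constructs.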

A short description of data set [2]: folding enthalpy; higher = less favourable; fluorescence melt of hairpins on a sequencing array, two-state fit. The conditions noted are these: sodium 0.088 M. The gist of the method: as §1

Turning to GATCAACCCATTGATC ((((((....)))))), the Tm in data set [1] was found to be 44.8 °C. In addition, the folding enthalpy in data set [2] was -31.8 kcal/mol.
For GATCAACCCTTGATC ((((((...)))))) the same measures were 43.6 °C and -30.4 kcal/mol.
On the same counts, the results for GATCAACCGGTTGATC ((((((....)))))) are 55.9 °C and -53.5 kcal/mol.
For GATCAACCTGTTGATC ((((((....)))))) the same measures were 55.2 °C and -41 kcal/mol.
On to GATCAACGATTGATC ((((((...)))))), for which the Tm in data set [1] stood at 36.3 °C. Further, the folding enthalpy in data set [2] is -19.8 kcal/mol.
As to GATCAACGATTTGATC ((((((....)))))), the Tm in data set [1] was found to be 39.3 °C. For the same sequence, the folding enthalpy in data set [2] is -24.9 kcal/mol.
On the same counts, the results for GATCAACGGGTTGATC ((((((....)))))) are 56.8 °C and -36.7 kcal/mol.
On the same counts, the results for GATCAACGGTTGATC ((((((...)))))) are 44.7 °C and -40.3 kcal/mol.
For GATCAACGTATTGATC ((((((....)))))) the same measures were 44.1 °C and -26.9 kcal/mol.
Consider GATCAACGTGTTGATC ((((((....)))))), for which the Tm in data set [1] was determined as 57.4 °C. Besides, the folding enthalpy in data set [2] is -60.2 kcal/mol.
For GATCAACTGATTGATC ((((((....)))))) the same measures were 42.7 °C and -32.3 kcal/mol.
In the case of GATCAACTGGTTGATC ((((((....)))))), the Tm in data set [1] amounted to 55.2 °C. In addition, the folding enthalpy in data set [2] is -39.8 kcal/mol.
As for GATCAACTTATTGATC ((((((....)))))), the Tm in data set [1] was 43 °C. Also, the folding enthalpy in data set [2] was -35.4 kcal/mol.
As for GATCAAGACGTTGATC ((((((....)))))), in data set [1], the Tm stood at 48.2 °C. Further, the folding enthalpy in data set [2] is -34 kcal/mol.
Turning to GATCAAGACTTGATC ((((((...)))))), the Tm in data set [1] was determined as 43.4 °C. The folding enthalpy in data set [2] is -32.4 kcal/mol.
On the same counts, the results for GATCAAGACTTTGATC ((((((....)))))) are 51.7 °C and -35 kcal/mol.
For GATCAAGAGATTGATC ((((((....)))))) the same measures were 41.8 °C and -29.5 kcal/mol.
For GATCAAGATATTGATC ((((((....)))))) the same measures were 48.5 °C and -34.7 kcal/mol.
As for GATCAAGCAATTGATC ((((((....)))))), the Tm in data set [1] was 48.8 °C. For the same sequence, in data set [2], the folding enthalpy is -34.1 kcal/mol.
On to GATCAAGCATTTGATC ((((((....)))))), for which the Tm in data set [1] stood at 51 °C. The folding enthalpy in data set [2] was -32.7 kcal/mol.
For GATCAAGCCATTGATC ((((((....)))))) the same measures were 50.5 °C and -48.9 kcal/mol.
For GATCAAGCGTTTGATC ((((((....)))))) the same measures were 43.9 °C and -30.8 kcal/mol.
Regarding GATCAAGCTTTGATC ((((((...)))))), the Tm in data set [1] turned out to be 43.4 °C. The folding enthalpy in data set [2] was -29.5 kcal/mol.
For GATCAAGGAAACTCGATC ((((.((....)).)))) the same measures were 28.4 °C and -17.2 kcal/mol.
In the case of GATCAAGGAAACTTGATC (((((((....))))))), the Tm in data set [1] is 54 °C. Moreover, the folding enthalpy in data set [2] is -46.6 kcal/mol.
On to GATCAAGGAATTGATC ((((((....)))))), for which, in data set [1], the Tm was 47.6 °C. Further, in data set [2], the folding enthalpy was -31.8 kcal/mol.
For GATCAAGGCTTTGATC ((((((....)))))) the same measures were 50.1 °C and -42 kcal/mol.
For GATCAAGGTGTTGATC ((((((....)))))) the same measures were 46.1 °C and -31.7 kcal/mol.
For GATCAAGTCATTGATC ((((((....)))))) the same measures were 52.3 °C and -41.8 kcal/mol.
Turning to GATCAATAAATTGATC ((((((....)))))), the Tm in data set [1] was determined as 42.8 °C. The folding enthalpy in data set [2] is -30.7 kcal/mol.
On the same counts, the results for GATCAATACATTGATC ((((((....)))))) are 49.2 °C and -37.3 kcal/mol.
Consider GATCAATACGTTGATC ((((((....)))))), for which the Tm in data set [1] worked out at 48 °C. The folding enthalpy in data set [2] was -37.9 kcal/mol.
For GATCAATACTTTGATC ((((((....)))))) the same measures were 48.1 °C and -39.6 kcal/mol.
On the same counts, the results for GATCAATAGTTGATC ((((((...)))))) are 40.5 °C and -26.2 kcal/mol.
On the same counts, the results for GATCAATATGTTGATC ((((((....)))))) are 49 °C and -38.9 kcal/mol.
With GATCAATATTTGATC ((((((...)))))), the Tm in data set [1] was 41.9 °C. Further, the folding enthalpy in data set [2] is -27.9 kcal/mol.
On the same counts, the results for GATCAATATTTTGATC ((((((....)))))) are 45.6 °C and -35.6 kcal/mol.
For the sequence GATCAATCCCTTGATC ((((((....)))))), in data set [1], the Tm was determined as 46.7 °C. Moreover, the folding enthalpy in data set [2] was -41.6 kcal/mol.
On the same counts, the results for GATCAATCGTTGATC ((((((...)))))) are 40.4 °C and -26.8 kcal/mol.
On the same counts, the results for GATCAATGGCTTGATC ((((((....)))))) are 42.2 °C and -29 kcal/mol.
For GATCAATGGTTGATC ((((((...)))))) the same measures were 41 °C and -26.7 kcal/mol.
Consider GATCAATGGTTTGATC ((((((....)))))), for which, in data set [1], the Tm was 44.7 °C. In data set [2], the folding enthalpy is -31.9 kcal/mol.
Consider GATCAATGTGTTGATC ((((((....)))))), for which, in data set [1], the Tm turned out to be 50.4 °C. Further, the folding enthalpy in data set [2] was -35 kcal/mol.
On the same counts, the results for GATCAATGTTTTGATC ((((((....)))))) are 47 °C and -29.4 kcal/mol.
As for GATCAATTATTTGATC ((((((....)))))), the Tm in data set [1] was found to be 45.8 °C. Besides, the folding enthalpy in data set [2] was -38.9 kcal/mol.
Regarding GATCAATTCATTGATC ((((((....)))))), in data set [1], the Tm was 53.1 °C. The folding enthalpy in data set [2] was -50.7 kcal/mol.
With GATCAATTCGTTGATC ((((((....)))))), the Tm in data set [1] was determined as 48.6 °C. In data set [2], the folding enthalpy was -37.8 kcal/mol.
For GATCAATTCTTGATC ((((((...)))))) the same measures were 44.8 °C and -29.1 kcal/mol.
On the same counts, the results for GATCAATTTATTGATC ((((((....)))))) are 54.2 °C and -52.4 kcal/mol.
On the same counts, the results for GATCAATTTCTTGATC ((((((....)))))) are 43.3 °C and -39.3 kcal/mol.
In the case of GATCACAAGGGTGATC ((((((....)))))), the Tm in data set [1] amounted to 55.9 °C. For the same sequence, the folding enthalpy in data set [2] was -36.4 kcal/mol.
For GATCACAATCGTGATC ((((((....)))))), the Tm in data set [1] was 56.4 °C. Besides, the folding enthalpy in data set [2] is -38.5 kcal/mol.
As to GATCACACGGTGATC ((((((...)))))), the Tm in data set [1] worked out at 60.5 °C. Besides, the folding enthalpy in data set [2] was -37.5 kcal/mol.
On the same counts, the results for GATCACACGTGTGATC ((((((....)))))) are 57.7 °C and -43.5 kcal/mol.
On the same counts, the results for GATCACACTTGTGATC ((((((....)))))) are 56.4 °C and -39.4 kcal/mol.
Turning to GATCACAGAAGTGATC ((((((....)))))), the Tm in data set [1] came out at 54.4 °C. In data set [2], the folding enthalpy is -37.4 kcal/mol.
For the sequence GATCACAGTAGTGATC ((((((....)))))), in data set [1], the Tm was determined as 59 °C. Also, the folding enthalpy in data set [2] was -40.1 kcal/mol.

These data come from the array DNA melting data of Ke et al. (doi:10.1101/2024.01.08.574731).
